Values after ≈ are worked out from the molar mass of the structure shown.
Columns and labels:
[1] = test system: MCF7; assay: Inhibitory concentration against fatty acid synthesis in MCF-7 breast cancer cells; format: functional, cell-based, Homo sapiens
[2] = test system: MCF7; assay: Inhibitory concentration against MCF-7 breast cancer cells in XTT assay (non radioactive assay); format: functional, cell-based, Homo sapiens
How it was run: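 MCF-7 human breast cancer cells, cytotoxicity measured by XTT cell proliferation assay (nonradioactive). The procedure was adapted from the kit instructions. IC50 is the average of duplicate runs.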

[3] = target: Fatty acid synthase (Homo sapiens, UniProt P49327); assay: Inhibitory concentration against purified human fatty acid synthase activity in ZR-75-1 breast cancer cells
Fatty acid synthase, sequence (P49327 whole entry): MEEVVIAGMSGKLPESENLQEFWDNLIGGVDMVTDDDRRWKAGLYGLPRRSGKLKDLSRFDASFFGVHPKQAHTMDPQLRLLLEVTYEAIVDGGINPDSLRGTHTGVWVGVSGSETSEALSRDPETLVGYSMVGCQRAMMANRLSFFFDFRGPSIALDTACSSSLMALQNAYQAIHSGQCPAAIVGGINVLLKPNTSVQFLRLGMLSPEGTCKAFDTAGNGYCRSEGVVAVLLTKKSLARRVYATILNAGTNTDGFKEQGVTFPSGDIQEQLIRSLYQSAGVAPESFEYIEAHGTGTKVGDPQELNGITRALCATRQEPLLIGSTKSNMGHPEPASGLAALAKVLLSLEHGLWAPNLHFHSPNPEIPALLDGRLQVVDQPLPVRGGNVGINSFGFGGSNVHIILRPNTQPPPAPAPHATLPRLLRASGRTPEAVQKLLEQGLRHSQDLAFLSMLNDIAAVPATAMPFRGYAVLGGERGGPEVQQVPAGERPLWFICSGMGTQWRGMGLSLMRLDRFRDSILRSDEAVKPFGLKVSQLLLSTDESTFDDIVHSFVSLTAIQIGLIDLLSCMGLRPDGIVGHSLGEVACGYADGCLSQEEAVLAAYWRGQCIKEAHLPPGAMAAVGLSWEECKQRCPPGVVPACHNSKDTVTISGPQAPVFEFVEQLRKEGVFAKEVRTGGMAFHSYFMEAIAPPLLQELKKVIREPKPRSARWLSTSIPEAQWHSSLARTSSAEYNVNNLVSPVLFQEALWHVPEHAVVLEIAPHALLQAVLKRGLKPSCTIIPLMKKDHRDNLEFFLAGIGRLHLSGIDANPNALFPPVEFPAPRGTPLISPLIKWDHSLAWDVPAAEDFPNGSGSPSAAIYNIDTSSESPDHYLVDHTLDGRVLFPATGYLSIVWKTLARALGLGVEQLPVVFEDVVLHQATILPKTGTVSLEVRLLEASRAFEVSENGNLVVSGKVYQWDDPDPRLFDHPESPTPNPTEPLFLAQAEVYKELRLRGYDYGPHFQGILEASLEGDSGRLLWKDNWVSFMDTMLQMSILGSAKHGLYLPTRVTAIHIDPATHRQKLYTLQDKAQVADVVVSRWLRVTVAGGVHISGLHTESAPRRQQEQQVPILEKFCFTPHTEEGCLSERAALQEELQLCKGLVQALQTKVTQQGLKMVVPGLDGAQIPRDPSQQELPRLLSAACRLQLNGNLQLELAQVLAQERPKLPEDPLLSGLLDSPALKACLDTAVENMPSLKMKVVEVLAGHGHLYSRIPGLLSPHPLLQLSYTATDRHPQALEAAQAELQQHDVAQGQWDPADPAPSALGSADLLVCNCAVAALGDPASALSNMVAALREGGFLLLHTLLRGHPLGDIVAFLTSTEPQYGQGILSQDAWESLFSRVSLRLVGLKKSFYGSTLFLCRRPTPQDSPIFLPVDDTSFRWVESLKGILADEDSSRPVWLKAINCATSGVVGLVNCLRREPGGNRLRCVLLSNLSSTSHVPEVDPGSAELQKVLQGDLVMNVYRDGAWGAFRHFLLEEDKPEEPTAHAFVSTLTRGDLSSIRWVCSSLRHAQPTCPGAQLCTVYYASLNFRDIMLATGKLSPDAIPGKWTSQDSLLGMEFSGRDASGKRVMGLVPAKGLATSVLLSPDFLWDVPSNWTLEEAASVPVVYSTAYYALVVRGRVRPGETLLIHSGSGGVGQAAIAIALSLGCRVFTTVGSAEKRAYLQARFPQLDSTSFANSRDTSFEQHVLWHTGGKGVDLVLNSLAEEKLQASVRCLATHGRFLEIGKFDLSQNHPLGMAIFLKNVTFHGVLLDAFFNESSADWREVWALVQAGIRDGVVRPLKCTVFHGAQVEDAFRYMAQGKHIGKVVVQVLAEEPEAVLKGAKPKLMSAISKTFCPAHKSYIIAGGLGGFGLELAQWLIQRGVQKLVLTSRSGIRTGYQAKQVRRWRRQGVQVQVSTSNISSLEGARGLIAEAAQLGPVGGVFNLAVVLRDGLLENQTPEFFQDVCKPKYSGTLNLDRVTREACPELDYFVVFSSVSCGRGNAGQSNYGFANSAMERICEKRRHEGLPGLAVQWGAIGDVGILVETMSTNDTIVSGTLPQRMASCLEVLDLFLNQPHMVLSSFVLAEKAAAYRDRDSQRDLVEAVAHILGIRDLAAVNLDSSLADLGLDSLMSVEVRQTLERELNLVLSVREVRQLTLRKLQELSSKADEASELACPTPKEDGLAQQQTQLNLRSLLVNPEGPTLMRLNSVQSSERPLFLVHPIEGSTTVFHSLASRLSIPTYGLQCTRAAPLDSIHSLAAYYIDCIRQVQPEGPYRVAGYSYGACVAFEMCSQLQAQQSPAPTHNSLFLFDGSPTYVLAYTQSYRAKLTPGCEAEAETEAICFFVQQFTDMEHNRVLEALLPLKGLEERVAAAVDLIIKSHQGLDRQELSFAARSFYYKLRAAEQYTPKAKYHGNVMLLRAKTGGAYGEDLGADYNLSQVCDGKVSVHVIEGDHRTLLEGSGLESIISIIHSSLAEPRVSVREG
How it was run: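 FAS purified from ZR-75-1 human breast cancer cells (2 µg per well). Overall reaction read at 37 °C as malonyl-CoA-dependent NADPH oxidation at 340 nm, every 10 s for 5 min. Average of duplicate runs; neg means IC50 > 50 µg/mL.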

[4] = test system: Mus musculus; assay: Maximum amount of weight loss in Balb/C mice after 7 days of 60 mg/kg intraperitoneal administration; format: functional
How it was run: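 Balb/C mice were given a single ip dose of 60 mg/kg in 100 µL DMSO (stock 10 mg/mL in DMSO), or vehicle alone. Mice were weighed daily until treated animals returned to pretreatment weight. The value is the maximum weight loss measured over 7 days.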

[5] = Homo sapiens, MCF7, read-out: IC50

SMILES | IC50 [1, 5] [µg/mL] | IC50 [2, 5] [µg/mL] | IC50 [3] [µM] | Weight loss ([4]; 60 mg/kg) [%] | IC50 ([1]; mcf7) [µg/mL] | IC50 ([2]; mcf7) [µg/mL] | Weight loss [4] [%]
CCCCCCCC[C@@]1(C)SC(O)=C(C(=O)OC)C1=O | 18.7 (≈ 62.2 µM) | 47.2 (≈ 157 µM) | > 166 | – | – | – | –
CCCCCCCC[C@@]1(C)SC(O)=C(C(C)O)C1=O (stereo in doubt; 30) | – | – | 11.5 | 0.2 | 21.7 (≈ 75.8 µM) | 21 (≈ 73.3 µM) | –
C=CCOC(=O)OC1=CC(=O)S[C@]1(C)CCCCCCCC | 14.2 (≈ 43.5 µM) | 37.3 (≈ 114 µM) | 20.8 | – | – | – | 3.4
CCCCCCCC[C@@]1(C)SC(O)=C(C(C)=O)C1=O | 12 (≈ 42.2 µM) | 12.5 (≈ 43.9 µM) | > 176 | – | – | – | 8.2
C=C/C(C)=C/[C@@]1(C)SC(=O)C(C)=C1O (stereo in doubt; form 2) [THIOLACTOMYCIN] | – | – | 143 | – | 41.8 (≈ 199 µM) | – | 2.6
CCCCCC[C@@]1(C)SC(=O)C=C1OCC(=O)NCCCBr | 6.7 (≈ 17.1 µM) | 21 (≈ 53.5 µM) | > 127 | – | – | – | –
C[C@]1(Cc2ccccc2)SC(O)=CC1=O | > 50 | > 80 | > 227 | – | – | – | 1.6
C=CCOC1=CC(=O)S[C@]1(C)CCCCCC | > 50 | 9 (≈ 35.4 µM) | > 197 | – | – | – | –
C=CCOC1=C(C)C(=O)S[C@]1(C)CCCCCCCC | > 50 | 34.7 (≈ 117 µM) | > 169 | – | – | – | –
CCCCCC[C@@]1(C)SC(=O)C=C1OCC(=O)OCC | 14.2 (≈ 47.3 µM) | 39.6 (≈ 132 µM) | > 166 | – | – | – | –
C=C/C(C)=C/[C@@]1(C)SC(=O)C=C1O | – | > 80 | 42.8 | – | – | – | 7.8
CC/C=C/C=C/[C@@]1(C)SC(O)=CC1=O | 16.9 (≈ 80.4 µM) | > 80 | > 238 | – | – | – | 3.2
C=C/C(C)=C/[C@@]1(C)SC(=O)C(C)=C1O (stereo in doubt; form 1) [THIOLACTOMYCIN] | 38.4 (≈ 183 µM) | > 80 | 100 | – | – | – | –
CCCCCCCC[C@@]1(C)SC(=O)C=C1OC(=O)OCC | 14.5 (≈ 46.1 µM) | 15.1 (≈ 48 µM) | 14.6 | – | – | – | 7.1
CCCCCC[C@@]1(C)SC(=O)C=C1OCC(=O)NCC(=O)OC | 9.8 (≈ 28.5 µM) | 40.5 (≈ 118 µM) | > 146 | – | – | – | –
C/C=C/C(C)=C/[C@@]1(C)SC(O)=CC1=O | 17.3 (≈ 82.3 µM) | > 80 | > 238 | – | – | – | 4.1
CCCCCC[C@@]1(C)SC(=O)C=C1OC | 14 (≈ 61.3 µM) | 9.4 (≈ 41.2 µM) | > 219 | – | – | – | –
CCCCCCCC[C@@]1(C)SC(=O)C=C1OCC(=O)O | 13.8 (≈ 45.9 µM) | – | > 166 | – | – | – | –
C=CCOC1=CC(=O)S[C@]1(C)CCCCCCCC | > 50 | 14.5 (≈ 51.3 µM) | > 177 | – | – | – | –
CCCCCCCC[C@@]1(C)SC(=O)C=C1OCC(=O)OCC | 10.8 (≈ 32.9 µM) | 35.3 (≈ 107 µM) | > 152 | – | – | – | 2.7

SMILES | IC50 [1, 5] [µg/mL] | IC50 [2, 5] [µg/mL] | IC50 [3] [µM] | Weight loss ([4]; 60 mg/kg) [%] | IC50 ([1]; mcf7) [µg/mL] | IC50 ([2]; mcf7) [µg/mL] | Weight loss [4] [%]
CCCCCCCC[C@@]1(C)SC(=O)C=C1OCCCCCl | > 50 | 35.3 (≈ 106 µM) | > 150 | – | – | – | –
COC1=CC(=O)S[C@]1(C)Cc1ccccc1 | > 50 | – | > 213 | – | – | – | –
CCCCCCCC[C@@]1(C)SC(O)=C(C(C)O)C1=O (stereo in doubt; 29) | 17.6 (≈ 61.4 µM) | 23.9 (≈ 83.4 µM) | 19.9 | 3.5 | – | – | –
CCCCCCCC[C@@]1(C)SC(=O)C=C1OC(=O)CC | 22.6 (≈ 75.7 µM) | 26.8 (≈ 89.8 µM) | > 168 | – | – | – | –
CCCCCC[C@@]1(C)SC(=O)C=C1OCC(=O)NCC(=O)O | 6.6 (≈ 20 µM) | – | > 152 | – | – | – | 3.5
C=CCC1(CC=C)C(=O)S[C@](C)(CCCCCCCC)C1=O | > 50 | 40.5 (≈ 126 µM) | > 155 | – | – | – | –
CCCCCCCC[C@@]1(C)SC(O)=CC1=O | 12.6 (≈ 52 µM) | 17.6 (≈ 72.6 µM) | 16.5 | – | – | – | 2
CCCCCCCC[C@@]1(C)SC(O)=C(C)C1=O | 16.5 (≈ 64.3 µM) | 48 (≈ 187 µM) | 192 | – | – | – | 0
CCCCCCCC[C@@]1(C)SC(O)=C(C(=O)C(F)(F)F)C1=O | 14.7 (≈ 43.4 µM) | 18.4 (≈ 54.4 µM) | 121 | – | – | – | –
CCCCCCCC[C@@]1(C)SC(=O)C=C1OC | > 50 | 16.4 (≈ 64 µM) | > 195 | – | – | – | –
C=CCC1(C)C(=O)S[C@](C)(CCCCCCCC)C1=O (some centres undefined) | > 50 | 40.5 (≈ 137 µM) | > 169 | – | – | – | –
CCCCCC[C@@]1(C)SC(=O)C=C1OCCCCCl | 8.6 (≈ 28.2 µM) | 20.8 (≈ 68.2 µM) | > 164 | – | – | – | –
C=CCC1=C(O)S[C@](C)(CCCCCCCC)C1=O | 34.8 (≈ 123 µM) | 44.4 (≈ 157 µM) | 9.91 | – | – | – | –
CCCCCCCC[C@@]1(C)SC(=O)C=C1OC(=O)OC | 10.7 (≈ 35.6 µM) | 21.6 (≈ 71.9 µM) | 6.99 | – | – | – | 6.1
CCCCCC[C@@]1(C)SC(O)=CC1=O | 16.5 (≈ 77 µM) | > 80 | > 233 | – | – | – | –
C#CCOC1=CC(=O)S[C@]1(C)CCCCCC | 21.9 (≈ 86.8 µM) | 8.9 (≈ 35.3 µM) | > 198 | – | – | – | –
CCCCCCCC[C@@]1(C)SC(=O)C(C)=C1OC | > 50 | 17.3 (≈ 64 µM) | > 185 | – | – | – | –
CCCC/C=C/C=C/[C@@]1(C)SC(O)=CC1=O | 22.6 (≈ 94.8 µM) | 60 (≈ 252 µM) | 36.5 | – | – | – | 11
C=CCNC(=O)COC1=CC(=O)S[C@]1(C)CCCCCCCC | > 50 | 12.1 (≈ 35.6 µM) | > 147 | – | – | – | 2.4
